ChEMBL document CHEMBL1144304, “Benzimidazole derivatives as novel nonpeptide luteinizing hormone-releasing hormone (LHRH) antagonists. Part 1: Benzimidazole-5-sulfonamides” (Bioorg Med Chem Lett, 2005)

Experiments:
[1] = target: T1, Gonadotropin-releasing hormone receptor (Homo sapiens, UniProt P30968); assay: Inhibitory concentration towards human leutinizing releasing hormone receptor
T1 sequence (P30968 whole entry): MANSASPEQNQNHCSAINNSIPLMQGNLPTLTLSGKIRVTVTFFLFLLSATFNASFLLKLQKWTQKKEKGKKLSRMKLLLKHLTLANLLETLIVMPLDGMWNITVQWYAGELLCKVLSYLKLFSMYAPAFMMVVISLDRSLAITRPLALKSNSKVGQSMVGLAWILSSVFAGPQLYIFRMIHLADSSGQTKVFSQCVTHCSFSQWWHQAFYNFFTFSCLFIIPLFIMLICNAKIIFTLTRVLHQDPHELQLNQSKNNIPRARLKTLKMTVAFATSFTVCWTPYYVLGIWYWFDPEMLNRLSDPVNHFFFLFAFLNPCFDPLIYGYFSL
Summary of the method: (§1)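 CHO cells transfected with human or rat LHRH receptor cDNA, loaded with Fluo-3 AM and preincubated 20 min at 25 °C with varying compound concentrations. Stimulated with LHRH (10 nM for human-receptor cells, 1 nM for rat-receptor cells). Intracellular calcium fluorescence read; inhibition from integral ratio (actual/initial fluorescence). IC50 is the mean of at least two experiments, each in triplicate.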

[2] = target: T2, Gonadotropin-releasing hormone receptor (Rattus norvegicus, UniProt P30969); assay: Inhibitory concentration towards rat leutinizing releasing hormone receptor; summary of the method: as §1
T2 sequence (P30969 whole entry): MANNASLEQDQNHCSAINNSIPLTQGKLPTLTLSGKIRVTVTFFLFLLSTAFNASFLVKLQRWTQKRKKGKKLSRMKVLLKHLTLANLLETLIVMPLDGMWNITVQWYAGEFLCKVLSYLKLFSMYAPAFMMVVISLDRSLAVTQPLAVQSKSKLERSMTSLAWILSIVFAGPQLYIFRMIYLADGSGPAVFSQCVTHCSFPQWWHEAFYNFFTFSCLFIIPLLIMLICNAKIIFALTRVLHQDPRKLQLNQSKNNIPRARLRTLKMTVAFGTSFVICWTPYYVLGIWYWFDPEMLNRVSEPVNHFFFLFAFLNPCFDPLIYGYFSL

| SMILES | IC50 [1] | IC50 [2] |
| --- | --- | --- |
| O=S(=O)(NCc1ccc(F)cc1)c1ccc2c(c1)nc(SCCO)n2Cc1ccccc1 | 0.27 µM | 0.6 µM |
| CSc1nc2cc(S(=O)(=O)NCc3ccc(F)cc3)ccc2n1Cc1ccccc1 | 0.22 µM | 0.21 µM |
| CCOc1nc2cc(S(=O)(=O)NCc3ccc(F)cc3)ccc2n1Cc1cccc(Cl)c1 | 0.88 µM | 1.9 µM |
| O=S(=O)(NCc1ccc(F)cc1)c1ccc2c(c1)nc(SCCN1CCOCC1)n2Cc1ccccc1 | 0.16 µM | 0.17 µM |
| O=S(=O)(NCc1ccc(F)cc1)c1ccc2c(c1)nc(SCc1ccccn1)n2Cc1ccccc1 | 0.82 µM | 0.96 µM |
| O=S(=O)(NCc1ccc(F)cc1)c1ccc2c(c1)nc(NCCN1CCOCC1)n2Cc1ccccc1 | > 10 µM | > 10 µM |
| O=S(=O)(NCc1ccc(F)cc1)c1ccc2c(c1)nc(SCCc1cccnc1)n2Cc1ccccc1 | 0.12 µM | 0.14 µM |
| CCSc1nc2cc(S(=O)(=O)NCc3ccc([N+](=O)[O-])cc3)ccc2n1Cc1ccccc1 | 1.1 µM | 1.2 µM |
| CCSc1nc2cc(S(=O)(=O)NCCN3CCOCC3)ccc2n1Cc1ccccc1 | > 10 µM | > 10 µM |
| CCSc1nc2cc(S(=O)(=O)NCc3ccc(F)cc3)ccc2n1Cc1ccccc1 | 0.25 µM | 0.2 µM |
| O=S(=O)(NCc1ccc(F)cc1)c1ccc2c(c1)nc(SCCc1ccccn1)n2Cc1ccccc1 | 0.23 µM | 0.28 µM |
| CCOC(=O)CSc1nc2cc(S(=O)(=O)NCc3ccc(F)cc3)ccc2n1Cc1ccccc1 | 0.49 µM | 0.81 µM |
| CCOc1nc2cc(S(=O)(=O)NCc3ccc(F)cc3)ccc2n1Cc1ccccc1 | 0.3 µM | 0.47 µM |
| CCSc1nc2cc(S(=O)(=O)NCc3ccc(Cl)cc3)ccc2n1Cc1ccccc1 | 0.28 µM | 0.33 µM |
| CCOc1nc2cc(S(=O)(=O)NCc3ccc(F)cc3)ccc2n1Cc1ccsc1 | 1.4 µM | 2 µM |
| O=S(=O)(NCc1ccc(F)cc1)c1ccc2c(c1)nc(SCc1ccncc1)n2Cc1ccccc1 | 0.32 µM | 0.24 µM |
| O=S(=O)(NCc1ccc(F)cc1)c1ccc2c(c1)nc(SCCNCc1ccccc1)n2Cc1ccccc1 | 0.67 µM | 0.53 µM |
| CCSc1nc2cc(S(=O)(=O)NCc3cccc(OC)c3)ccc2n1Cc1ccccc1 | 4.8 µM | 4 µM |
| CCSc1nc2cc(S(=O)(=O)NCc3ccc(F)cc3)ccc2n1CCc1ccccc1 | > 10 µM | > 10 µM |
| O=S(=O)(NCc1ccc(F)cc1)c1ccc2c(c1)nc(OCCN1CCOCC1)n2Cc1ccccc1 | 5.8 µM | 3.2 µM |
| CCSc1nc2cc(S(=O)(=O)NCc3ccc(OC)cc3)ccc2n1Cc1ccccc1 | 1.1 µM | 0.94 µM |
| CCOc1nc2cc(S(=O)(=O)NCc3ccc(F)cc3)ccc2n1CCN1CCOCC1 | 2.1 µM | 7.2 µM |
